According to ChEMBL document CHEMBL4152192, “Synthesis and anticancer activity evaluation of novel azacalix[2]arene[2]pyrimidines” (Eur J Med Chem, 2018):
Calls of active or inactive are those of the source. No cut-off for these calls is given here.

Key:
A549 = assay: Antiproliferative activity against human A549 cells after 72 hrs by CCK-8 assay; format: functional, cell-based; conditions: A549, 72 h
Summary of the method: (§1)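 Cells seeded at 5 × 10³/well; A549, MCF7 and SH-SY5Y grown in DMEM, CNE and L-02 in RPMI-1640 (10% FBS, pen/strep, 37 °C, 5% CO₂). Compounds in DMSO, diluted in medium; 72 h exposure versus DMSO vehicle. CCK-8 absorbance read at 450 nm; viability taken as treated/control absorbance, IC₅₀ from curve fit. Triplicate wells, three independent experiments.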

SH-SY5Y = assay: Antiproliferative activity against human SH-SY5Y cells after 72 hrs by CCK-8 assay; format: functional, cell-based; summary of the method: as §1
MCF7 [1] = assay: Antiproliferative activity against human MCF7 cells after 72 hrs by CCK-8 assay; format: functional, cell-based; conditions: MCF7, 72 h; summary of the method: as §1
CNE = assay: Antiproliferative activity against human CNE cells after 72 hrs by CCK-8 assay; format: functional, cell-based; summary of the method: as §1
L02 = assay: Antiproliferative activity against human L02 cells after 72 hrs by CCK-8 assay; format: cell-based; conditions: L02, 72 h; summary of the method: as §1
MCF7 [2] = assay: Induction of apoptosis in human MCF7 cells assessed as viable cells at 1.2 uM after 24 hrs by Annexin V-FITC/propidium iodide staining-based flow cytometric analysis (reference value: 97.5%); format: functional; conditions: MCF7, 24 h, read-out: Activity
MCF7 [3] = assay: Induction of apoptosis in human MCF7 cells assessed as improved staining brightness at 0.3 to 1.2 uM after 24 hrs by Hoechst 33342 staining-based fluorescence microscopic analysis; format: functional, cell-based
Summary of the method: (§2)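 MCF7 exposed to 0.3, 0.6 or 1.2 µM for 24 h, then stained with 5 µg/mL Hoechst 33342 for 20 min at 37 °C under 5% CO₂. Nuclear morphology (brightness, chromatin condensation, fragmentation) examined by fluorescence microscopy at ×100.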

MCF7 [4] = assay: Induction of apoptosis in human MCF7 cells assessed as necrotic cells at 0.6 uM after 24 hrs by Annexin V-FITC/propidium iodide staining-based flow cytometric analysis (reference value: 0.426%); format: functional
MCF7 [5] = assay: Induction of apoptosis in human MCF7 cells assessed as necrotic cells at 0.3 uM after 24 hrs by Annexin V-FITC/propidium iodide staining-based flow cytometric analysis (reference value: 0.426%); format: functional
MCF7 [6] = assay: Induction of apoptosis in human MCF7 cells assessed as viable cells at 0.3 uM after 24 hrs by Annexin V-FITC/propidium iodide staining-based flow cytometric analysis (reference value: 97.5%); format: functional; conditions: MCF7, 24 h, read-out: Activity
MCF7 [7] = assay: Cell cycle arrest in human MCF7 cells assessed as accumulation of cells G2 phase at 1.2 uM after 24 hrs by propidium iodide/RNase A staining-based flow cytometric analysis (reference value: 35.08%); format: functional
MCF7 [8] = assay: Cell cycle arrest in human MCF7 cells assessed as accumulation of cells G1 phase at 0.3 uM after 24 hrs by propidium iodide/RNase A staining-based flow cytometric analysis (reference value: 60.6%); format: functional
MCF7 [9] = assay: Induction of apoptosis in human MCF7 cells assessed as early apoptotic cells at 1.2 uM after 24 hrs by Annexin V-FITC/propidium iodide staining-based flow cytometric analysis (reference value: 0.816%); format: functional
MCF7 [10] = assay: Cell cycle arrest in human MCF7 cells assessed as accumulation of cells G2 phase at 0.3 uM after 24 hrs by propidium iodide/RNase A staining-based flow cytometric analysis (reference value: 35.08%); format: functional
MCF7 [11] = assay: Induction of apoptosis in human MCF7 cells assessed as viable cells at 0.6 uM after 24 hrs by Annexin V-FITC/propidium iodide staining-based flow cytometric analysis (reference value: 97.5%); format: functional; conditions: MCF7, 24 h, read-out: Activity
MCF7 [12] = assay: Induction of apoptosis in human MCF7 cells assessed as early apoptotic cells at 0.3 uM after 24 hrs by Annexin V-FITC/propidium iodide staining-based flow cytometric analysis (reference value: 0.816%); format: functional
MCF7 [13] = assay: Cell cycle arrest in human MCF7 cells assessed as accumulation of cells S phase at 0.3 uM after 24 hrs by propidium iodide/RNase A staining-based flow cytometric analysis (reference value: 6.75%); format: functional
MCF7 [14] = assay: Cell cycle arrest in human MCF7 cells assessed as accumulation of cells G1 phase at 0.6 uM after 24 hrs by propidium iodide/RNase A staining-based flow cytometric analysis (reference value: 60.6%); format: functional
MCF7 [15] = assay: Cell cycle arrest in human MCF7 cells assessed as accumulation of cells S phase at 1.2 uM after 24 hrs by propidium iodide/RNase A staining-based flow cytometric analysis (reference value: 6.75%); format: functional
MCF7 [16] = assay: Cell cycle arrest in human MCF7 cells assessed as accumulation of cells S phase after 24 hrs by propidium iodide/RNase A staining-based flow cytometric analysis; format: functional
MCF7 [17] = assay: Induction of apoptosis in human MCF7 cells assessed as late apoptotic cells at 1.2 uM after 24 hrs by Annexin V-FITC/propidium iodide staining-based flow cytometric analysis (reference value: 1.22%); format: functional
MCF7 [18] = assay: Induction of apoptosis in human MCF7 cells assessed as increase in caspase3 activation at 0.3 to 1.2 uM after 72 hrs by Western blot analysis; format: functional, cell-based
Summary of the method: (§3)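 MCF7 exposed to 0.3, 0.6 or 1.2 µM for 72 h. Total protein (30 µg, BCA-quantified) run on SDS-PAGE and transferred to PVDF. Membranes blocked in 5% milk/TBS-0.05% Tween 20 for 2 h at room temperature, probed overnight at 4 °C with anti-cleaved caspase-3, caspase-9 and β-actin (loading control), then HRP anti-rabbit IgG; ECL detection.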

MCF7 [19] = assay: Cell cycle arrest in human MCF7 cells assessed as accumulation of cells S phase at 0.6 uM after 24 hrs by propidium iodide/RNase A staining-based flow cytometric analysis (reference value: 6.75%); format: functional
MCF7 [20] = assay: Induction of apoptosis in human MCF7 cells assessed as early apoptotic cells at 0.6 uM after 24 hrs by Annexin V-FITC/propidium iodide staining-based flow cytometric analysis (reference value: 0.816%); format: functional
MCF7 [21] = assay: Induction of apoptosis in human MCF7 cells assessed as increase in caspase9 activation at 0.3 to 1.2 uM after 72 hrs by Western blot analysis; format: functional, cell-based; summary of the method: as §3
MCF7 [22] = assay: Induction of apoptosis in human MCF7 cells assessed as late apoptotic cells at 0.6 uM after 24 hrs by Annexin V-FITC/propidium iodide staining-based flow cytometric analysis (reference value: 1.22%); format: functional
MCF7 [23] = assay: Cell cycle arrest in human MCF7 cells assessed as accumulation of cells G1 phase at 1.2 uM after 24 hrs by propidium iodide/RNase A staining-based flow cytometric analysis (reference value: 60.6%); format: functional
MCF7 [24] = assay: Induction of apoptosis in human MCF7 cells assessed as nuclear fragmentation at 0.3 to 1.2 uM after 24 hrs by Hoechst 33342 staining-based fluorescence microscopic analysis; format: functional, cell-based; summary of the method: as §2
MCF7 [25] = assay: Induction of apoptosis in human MCF7 cells assessed as necrotic cells at 1.2 uM after 24 hrs by Annexin V-FITC/propidium iodide staining-based flow cytometric analysis (reference value: 0.426%); format: functional
MCF7 [26] = assay: Induction of apoptosis in human MCF7 cells assessed as late apoptotic cells at 0.3 uM after 24 hrs by Annexin V-FITC/propidium iodide staining-based flow cytometric analysis (reference value: 1.22%); format: functional
MCF7 [27] = assay: Cell cycle arrest in human MCF7 cells assessed as accumulation of cells G2 phase at 0.6 uM after 24 hrs by propidium iodide/RNase A staining-based flow cytometric analysis (reference value: 35.08%); format: functional
MCF7 [28] = assay: Induction of apoptosis in human MCF7 cells assessed as nuclear condensation at 0.3 to 1.2 uM after 24 hrs by Hoechst 33342 staining-based fluorescence microscopic analysis; format: functional, cell-based; summary of the method: as §2

Work on `COc1cnc2nc1Nc1cccc(c1)Nc1ncc(OC)c(n1)Nc1cccc(c1)N2` yielded an IC50 (A549) greater than 50 µM, an IC50 (SH-SY5Y) greater than 50 µM and an IC50 (MCF7 [1]) greater than 50 µM. For the same compound, the IC50 (CNE) was greater than 50 µM and the IC50 (L02) was greater than 50 µM.
Compound `c1cc2cc(c1)Nc1nccc(n1)Nc1cccc(c1)Nc1nccc(n1)N2` has an IC50 (A549) greater than 50 µM, an IC50 (SH-SY5Y) greater than 50 µM and an IC50 (MCF7 [1]) greater than 50 µM. For the same compound, the IC50 (CNE) was greater than 50 µM and the IC50 (L02) was greater than 50 µM.
`Fc1cnc2nc1Nc1cc(cc(C(F)(F)F)c1)Nc1ncc(F)c(n1)Nc1cc(cc(C(F)(F)F)c1)N2` was tested, and the IC50 (A549) was greater than 50 µM, the IC50 (SH-SY5Y) was greater than 50 µM and the IC50 (MCF7 [1]) was greater than 50 µM. It also gave an IC50 (CNE) greater than 50 µM and an IC50 (L02) greater than 50 µM.
With `Cc1cnc2nc1Nc1cc(cc(N3CCCC3)c1)Nc1ncc(C)c(n1)Nc1cc(cc(N3CCCC3)c1)N2` the IC50 (A549) was 4.25 µM, the IC50 (SH-SY5Y) was 7.21 µM and the IC50 (MCF7 [1]) was 4.9 µM. It also gave an IC50 (CNE) greater than 50 µM and an IC50 (L02) of 30.8 µM.
With `c1cc2nc(n1)Nc1cc(cc(N3CCCC3)c1)Nc1ccnc(n1)Nc1cc(cc(N3CCCC3)c1)N2` the viability at 1.2 µM (MCF7 [2]) was 69.1%, the Activity (MCF7 [3]) was “Active” and the Activity (MCF7 [4]) was 0.197%. For the same compound, the Activity (MCF7 [5]) was 0.148%, the viability at 0.3 µM (MCF7 [6]) was 92.7% and the IC50 (A549) was 0.94 µM. It also gave an Activity (MCF7 [7]) of 7.88%, an Activity (MCF7 [8]) of 55.71% and an IC50 (SH-SY5Y) of 1.82 µM. For the same compound, the Activity (MCF7 [9]) was 26.6%, the IC50 (MCF7 [1]) was 0.58 µM and the IC50 (CNE) was 46.5 µM. For the same compound, the Activity (MCF7 [10]) was 34.8%, the viability at 0.6 µM (MCF7 [11]) was 73.8% and the Activity (MCF7 [12]) was 5.76%. The Activity (MCF7 [13]) was 11.54%, the IC50 (L02) was 25.6 µM and the Activity (MCF7 [14]) was 56.54%. For the same compound, the Activity (MCF7 [15]) was 38.08%, the Activity (MCF7 [16]) was “Dose-dependent effect” and the Activity (MCF7 [17]) was 4.2%. For the same compound, the Activity (MCF7 [18]) was “Active”, the Activity (MCF7 [19]) was 17.49% and the Activity (MCF7 [20]) was 23.2%. The Activity (MCF7 [21]) was “Active”, the Activity (MCF7 [22]) was 2.86% and the Activity (MCF7 [23]) was 52.9%. The Activity (MCF7 [24]) was “Active”, the Activity (MCF7 [25]) was 0.232% and the Activity (MCF7 [26]) was 1.35%. For the same compound, the Activity (MCF7 [27]) was 25.13% and the Activity (MCF7 [28]) was “Active”.
`CCOC(=O)c1cc2cc(c1)Nc1nc(ncc1Cl)Nc1cc(cc(C(=O)OCC)c1)Nc1nc(ncc1Cl)N2` gave an IC50 (A549) greater than 50 µM, an IC50 (SH-SY5Y) greater than 50 µM and an IC50 (MCF7 [1]) greater than 50 µM. The IC50 (CNE) was greater than 50 µM and the IC50 (L02) was greater than 50 µM.
Work on `c1cc2nc(n1)Nc1cc(cc(N3CCOCC3)c1)Nc1ccnc(n1)Nc1cc(cc(N3CCOCC3)c1)N2` yielded an IC50 (A549) greater than 50 µM, an IC50 (SH-SY5Y) greater than 50 µM and an IC50 (MCF7 [1]) greater than 50 µM. For the same compound, the IC50 (CNE) was greater than 50 µM and the IC50 (L02) was greater than 50 µM.
`COc1cccc2c1C(=O)c1c(O)c3c(c(O)c1C2=O)C[C@@](O)(C(=O)CO)C[C@@H]3O[C@H]1C[C@H](N)[C@H](O)[C@H](C)O1` [DOXORUBICIN] was tested, and the IC50 (A549) was 0.63 µM, the IC50 (SH-SY5Y) was 0.89 µM and the IC50 (MCF7 [1]) was 0.48 µM. For the same compound, the IC50 (CNE) was 0.22 µM and the IC50 (L02) was 0.88 µM.
`Fc1cnc2nc1Nc1cc(cc(C(F)(F)F)c1)Nc1ncc(Cl)c(n1)Nc1cc(cc(C(F)(F)F)c1)N2` showed an IC50 (A549) greater than 50 µM, an IC50 (SH-SY5Y) greater than 50 µM and an IC50 (MCF7 [1]) greater than 50 µM. It also gave an IC50 (CNE) greater than 50 µM and an IC50 (L02) greater than 50 µM.
In the case of `Cc1cnc2nc1Nc1cc(cc(C(F)(F)F)c1)Nc1ncc(C)c(n1)Nc1cc(cc(C(F)(F)F)c1)N2`, the IC50 (A549) is reported as greater than 50 µM, the IC50 (SH-SY5Y) is reported as greater than 50 µM and the IC50 (MCF7 [1]) is reported as greater than 50 µM. It also gave an IC50 (CNE) greater than 50 µM and an IC50 (L02) greater than 50 µM.
For `Clc1cnc2nc1Nc1cccc(c1)Nc1ncc(Cl)c(n1)Nc1cccc(c1)N2`, the IC50 (A549) was greater than 50 µM, the IC50 (SH-SY5Y) was greater than 50 µM and the IC50 (MCF7 [1]) was greater than 50 µM. It also gave an IC50 (CNE) greater than 50 µM and an IC50 (L02) greater than 50 µM.
